Active and inactive are the calls of the source. The calls are words filed in the database; no cut-off is given here.
Columns and labels:
Homo sapiens [1] = species on record: Homo sapiens; assay: Modulation of patient derived full length SMN2 pre mRNA splicing assessed as restoration of functional SMN2 to protein level
Homo sapiens [2] = species on record: Homo sapiens; assay: Modulation of patient derived full length SMN2 pre mRNA splicing assessed as inclusion of exon 7
Salmonella typhimurium [3] = assay: Genotoxicity in Salmonella typhimurium TA97 in presence of rat liver S9 fraction by Ames test; assay type: toxicity; details: salmonella enterica subsp. enterica serovar typhimurium
Procedure, shortened: (§1)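 Ames plate incorporation: strains grown overnight at 37 °C in nutrient broth (TA102 with 0.3 μg/mL tetracycline). Compound at 20–2000 μg/plate in top agar with histidine/biotin, plus rat liver S9 mix (NADP, glucose 6-phosphate, KCl, MgCl2, pH 7.4 phosphate). Vogel–Bonner plates incubated 37 °C, 2 days; colonies counted by image analysis. Positive: dose-dependent ≥2-fold (TA1535, TA98) or ≥1.5-fold (TA97, TA100, TA102) rise over background.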

Salmonella typhimurium [4] = assay: Genotoxicity in Salmonella typhimurium TA100 in presence of rat liver S9 fraction by Ames test; assay type: toxicity; details: salmonella enterica subsp. enterica serovar typhimurium; procedure, shortened: as §1
Salmonella typhimurium [5] = assay: Genotoxicity in Salmonella typhimurium TA1535 in presence of rat liver S9 fraction by Ames test; assay type: toxicity; details: salmonella enterica subsp. enterica serovar typhimurium; procedure, shortened: as §1
Salmonella typhimurium [6] = assay: Genotoxicity in Salmonella typhimurium TA98 in presence of rat liver S9 fraction by Ames test; assay type: toxicity; details: salmonella enterica subsp. enterica serovar typhimurium; procedure, shortened: as §1
Salmonella typhimurium [7] = assay: Genotoxicity in Salmonella typhimurium TA102 in presence of rat liver S9 fraction by Ames test; assay type: toxicity; details: salmonella enterica subsp. enterica serovar typhimurium; procedure, shortened: as §1
Mus musculus [8] = assay: Induction of SMN protein levels in C/C-Allele SMA FVB mouse brain at 10 mg/kg, po qd for 10 days measured 1 hr post last dose by HTRF assay relative to control; assay type: functional
Procedure, shortened: (§2)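 Adult C/C-allele SMA mice dosed orally once daily for 10 days at 1, 3 or 10 mg/kg. SMN protein in brain and quadriceps was expressed as % increase over vehicle-treated animals.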

Mus musculus [9] = assay: Induction of SMN protein levels in neonatal delta7 FVB mouse brain at 0.3 mg/kg, ip qd administered from postnatal day 3 to day 9 measured 1 hr post last dose by HTRF assay relative to control; assay type: functional
Mus musculus [10] = assay: Induction of SMN protein levels in C/C-Allele SMA FVB mouse brain at 1 mg/kg, po qd for 10 days measured 1 hr post last dose by HTRF assay relative to control; assay type: functional; procedure, shortened: as §2
Mus musculus [11] = assay: Induction of SMN protein levels in neonatal delta7 FVB mouse brain at 3 mg/kg, ip qd administered from postnatal day 3 to day 9 measured 1 hr post last dose by HTRF assay relative to control; assay type: functional
Mus musculus [12] = assay: Induction of SMN protein levels in neonatal delta7 FVB mouse brain at 1 mg/kg, ip qd administered from postnatal day 3 to day 9 measured 1 hr post last dose by HTRF assay relative to control; assay type: functional
Mus musculus [13] = assay: Induction of SMN protein levels in C/C-Allele SMA FVB mouse brain at 3 mg/kg, po qd for 10 days measured 1 hr post last dose by HTRF assay relative to control; assay type: functional; procedure, shortened: as §2
[14] = Total AUC in wild type FVB mouse plasma at 10 mg/kg, po qd for 10 days by LC-MS/MS analysis; assay type: ADME, organism-based; set-up: dose 10 mg/kg, route oral, time AUCmax
[15] = Total AUC in neonatal wild type FVB mouse plasma at 3 mg/kg, ip qd for 10 days by LC-MS/MS analysis; assay type: ADME, organism-based; set-up: dose 3 mg/kg, route intraperitoneal, time AUCmax
Procedure, shortened: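 Plasma AUC determined in a satellite group of neonatal (P10) wild-type mice dosed ip. Free AUC was calculated using the free fraction measured in serum from adult mice.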

Compound	EC1.5 (Homo sapiens [1])	EC1.5 (Homo sapiens [2])	other results
Cc1cn2cc(N(C)C(=O)c3ccc(N4CCN(C)CC4)cc3)nc2c(C)n1	inactive	inactive	–
COc1cc(N2CCNC(C)C2)ccc1C(=O)Nc1cn2cc(C)nc2cn1 (stereo not given)	206 nM	58 nM	–
Cc1cn2cc(NC(=O)c3ccc(C4CCN(C)C4)cc3F)nc2c(C)n1 (stereo not given)	176 nM	91 nM	–
Cc1cn2cc(NC(=O)c3ccc(N4CCN(C)CC4)cn3)nc2c(C)n1	1520 nM	–	–
Cc1cn2cc(CCc3ccc(N4CCNCC4)cc3)nc2c(C)n1	inactive	inactive	–
Cc1cn2cc(COc3ccc(N4CCNCC4)cc3)nc2c(C)n1	inactive	inactive	–
Cc1cn2cc(C(=O)Nc3ccc(N4CCN(C)CC4)cc3)nc2c(C)n1	inactive	inactive	–
CCN1CCN(c2ccc3cc(-c4cn5cc(C)nc(C)c5n4)c(=O)oc3c2)C[C@@H]1C	–	–	Activity (Salmonella typhimurium [3]): Toxic; Activity (Salmonella typhimurium [4]): Toxic; Activity (Salmonella typhimurium [5]): Toxic; Activity (Salmonella typhimurium [6]): Toxic; Activity (Salmonella typhimurium [7]): Toxic
Cc1cn2cc(-c3ccc4c(c3)CCN(C3CCNCC3)C4=O)nc2c(C)n1	inactive	530 nM	–
Cc1cn2cc(NC(=O)c3ccc(C4CCNCC4)cc3)nc2c(C)n1	3800 nM	820 nM	–
Cc1cn2cc(NC(=O)c3ccc(N4CCNC(C)C4)c(F)c3F)ncc2n1 (stereo not given)	603 nM	165 nM	–
Cc1cn2cc(-c3ccc(NC(=O)C4CCN(C)CC4)cc3)nc2c(C)n1	inactive	inactive	–
Cc1cn2cc(C(=O)Nc3ccc(C4CCN(C)CC4)cc3)nc2c(C)n1	inactive	inactive	–
Cc1cn2cc(-c3cc4ccc(N5CCN(C)CC5)cc4c(=O)o3)nc2c(C)n1	–	25 nM	Activity (Salmonella typhimurium [3]): Toxic; Activity (Salmonella typhimurium [4]): Toxic; Activity (Salmonella typhimurium [5]): Toxic; Activity (Salmonella typhimurium [6]): Toxic; Activity (Salmonella typhimurium [7]): Toxic
Cc1cn2cc(-c3ccc(NC(=O)N4CCN(C)CC4)cc3)nc2c(C)n1	inactive	inactive	–
Cc1cn2cc(-c3ccc4c(c3)OC(=O)N(C3CCNCC3)C4)nc2c(C)n1	inactive	4700 nM	–
Cc1cn2cc(C#Cc3ccc(N4CCN(C)CC4)cc3)nc2c(C)n1	inactive	inactive	–
Cc1cn2cc(-c3ccc(C(=O)NC4CCN(C)CC4)cc3)nc2c(C)n1	inactive	inactive	–
Cc1cn2cc(/C=C/c3ccc(N4CCNCC4)cc3)nc2c(C)n1	8420 nM	4410 nM	–

Continued, in another order:

EC1.5 (Homo sapiens [1])	EC1.5 (Homo sapiens [2])	Compound	other results
504 nM	31 nM	Cc1cn2cc(NC(=O)c3ccc(N4CCNC(C)(C)C4)cc3F)ncc2n1	–
inactive	inactive	Cc1cn2nc(NC(=O)c3ccc(N4CCNC(C)C4)cc3F)nc2c(C)n1 (stereo not given)	Activity (Salmonella typhimurium [3]): Non-Toxic; Activity (Salmonella typhimurium [4]): Non-Toxic; Activity (Salmonella typhimurium [5]): Non-Toxic; Activity (Salmonella typhimurium [6]): Non-Toxic; Activity (Salmonella typhimurium [7]): Non-Toxic
560 nM	232 nM	Cc1cn2cc(NC(=O)c3ccc(N4CCN(C)CC4)cc3F)nc2c(C)n1	–
116 nM	39 nM	Cc1nc2c(F)cc(NC(=O)c3ccc(N4CCNCC4)cc3F)cc2o1	Activity (Salmonella typhimurium [3]): Non-Toxic; Activity (Salmonella typhimurium [4]): Non-Toxic; Activity (Salmonella typhimurium [5]): Non-Toxic; Activity (Salmonella typhimurium [6]): Non-Toxic; Activity (Salmonella typhimurium [7]): Non-Toxic
775 nM	–	Cc1cn2cc(NC(=O)c3ccc(N4CCNCC4)cc3)nc2c(C)n1	–
200 nM	100 nM	Cc1cn2cc(NC(=O)c3ccc(N4CCN(N5CCCC5)CC4)cc3F)nc2c(C)n1	–
2250 nM	1040 nM	Cc1cn2cc(NC(=O)c3ccc(N4CCNCC4)cc3)ncc2n1	–
495 nM	85 nM	Cc1cn2cc(NC(=O)c3cc(F)c(N4CCNC(C)C4)cc3F)ncc2n1 (stereo not given)	–
265 nM	106 nM	Cc1cn2cc(NC(=O)c3ccc(N4CCNC(C(C)C)C4)cc3F)ncc2n1 (stereo not given)	–
158 nM	29 nM	CC[C@@H]1CN(c2ccc(C(=O)Nc3cn4cc(C)nc4cn3)c(F)c2)CCN1	Activity (Mus musculus [8]): 217%; Activity (Mus musculus [9]): 0%; Activity (Mus musculus [10]): 19%; Activity (Mus musculus [11]): 117%; Activity (Mus musculus [12]): 66%; Activity (Mus musculus [13]): 45%; AUC at 240 h [14]: 19000 ng·h/mL; AUC at 240 h [15]: 3730 ng·h/mL
246 nM	12 nM	CC[C@H]1CN(c2ccc(C(=O)Nc3cn4cc(C)nc4cn3)c(F)c2)CCN1	Activity (Mus musculus [8]): 260%; Activity (Mus musculus [9]): 26%; Activity (Mus musculus [10]): 22%; Activity (Mus musculus [11]): 100%; Activity (Mus musculus [12]): 53%; Activity (Mus musculus [13]): 81%; AUC at 240 h [14]: 27100 ng·h/mL; AUC at 240 h [15]: 4450 ng·h/mL
555 nM	129 nM	COc1nc(N2CCNCC2)ccc1C(=O)Nc1cn2cc(C)nc2cn1	–
86 nM	29 nM	Cc1cn2cc(NC(=O)c3ccc(N4CCC(N5CCCC5)C4)cc3F)nc2c(C)n1 (stereo not given)	–
122 nM	15 nM	Cc1cn2cc(NC(=O)c3ccc(N4CCN[C@H](C)C4)cc3F)ncc2n1	–
27 nM	11 nM	Cc1cn2cc(NC(=O)c3ccc(N4CCNCC4)cc3F)cc(F)c2n1	Activity (Salmonella typhimurium [3]): Toxic; Activity (Salmonella typhimurium [4]): Toxic; Activity (Salmonella typhimurium [5]): Toxic; Activity (Salmonella typhimurium [6]): Toxic; Activity (Salmonella typhimurium [7]): Toxic
152 nM	40 nM	Cc1cn2cc(NC(=O)c3ccc(N4CCNC(C)C4)cc3F)c(C)cc2n1 (stereo not given)	Activity (Salmonella typhimurium [3]): Non-Toxic; Activity (Salmonella typhimurium [4]): Non-Toxic; Activity (Salmonella typhimurium [5]): Non-Toxic; Activity (Salmonella typhimurium [6]): Non-Toxic; Activity (Salmonella typhimurium [7]): Non-Toxic
8760 nM	2030 nM	Cc1cn2cc(NC(=O)c3c(F)cc(N4CCNCC4)cc3Cl)ncc2n1	–
87 nM	37 nM	Cc1cn2cc(NC(=O)c3ccc(N4CCNCC4)cc3F)ncc2n1	Activity (Salmonella typhimurium [3]): Non-Toxic; Activity (Salmonella typhimurium [4]): Non-Toxic; Activity (Salmonella typhimurium [5]): Non-Toxic; Activity (Salmonella typhimurium [6]): Non-Toxic; Activity (Salmonella typhimurium [7]): Non-Toxic

— ChEMBL document CHEMBL4049449, “Discovery of a Novel Class of Survival Motor Neuron 2 Splicing Modifiers for the Treatment of Spinal Muscular Atrophy” (J Med Chem, 2017)
